According to ChEMBL document CHEMBL4513216, “Probing the Open Global Health Chemical Diversity Library for Multistage-Active Starting Points for Next-Generation Antimalarials” (ACS Infect Dis, 2020):

Experiment: Toxicity liver stage against HepG2, at 10uM
Format: cell-based
Design: test concentration 10 uM, cell line HepG2-A16-CD81EGFP
Conditions: human, HepG2-A16-CD81EGFP cells; read-out: INHIBITION
Outline: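 Uninfected HepG2-A16-CD81EGFP cells, 3 × 10^3 per well, 1536-well, plated on prespotted compound at 10 μM final, parasite-free screening media added to match infected plates; puromycin 10 μM positive, DMSO 0.5% negative; run in parallel with 48 h PbLuc assay at 37 °C, 5% CO2; viability by CellTiter-Glo luminescence, normalized to controls.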

Structure (SMILES) | cytotoxicity at 10 µM [%]
Cc1ncsc1C(=O)OCCN1CCCCCC1=O | -4.27
CCOCCn1c(=O)n(CCC=C(C)C)c2cc(C(=O)O)cnc21 | -2.85
Cc1nn(C)c(Cl)c1C1CCCN1c1ncnc2sccc12 (stereo not given) | 20.8
O=C(c1cc(Cn2ccc3ccccc32)[nH]n1)N1CCC[C@H]1CO | -1.99
Cc1ocnc1C(=O)Nc1ccc(-c2nnc(N(C)C)o2)cc1 | 5.49
Cc1ccc(C(=O)N2CCC(Oc3ccc(F)cc3F)CC2)c(=O)[nH]1 | 7.63
Cc1ccc(NS(=O)(=O)c2c[nH]c3ncccc23)nc1 | 6.43
CC(C)c1ncc2c(n1)CN(Cc1nc(-c3ccoc3)no1)CC2 | -3
O=C(c1ccco1)N1C2CCC(O)(CC2)C1CN1CCOCC1 (stereo not given) | 6.93
Cn1cccc1C(=O)N1CC[C@H]2C[C@@H](c3ccncn3)O[C@@H]2C1 | 0.77
COc1ccc(F)cc1C(C(=O)O)N1CCSCC1 (stereo not given) | -4.2
CC(C)C1CN(C(=O)c2cn3ccccc3n2)CCCN1CC1CC1 (stereo not given) | -13.6
O=C(c1cc(Cl)c(Br)[nH]1)N1CCN(Cc2ccco2)CC1 | -55.7
CN(Cc1ccncc1)c1cncc(Br)c1 | 2.71
O=C(CNc1nc(C(F)(F)F)cs1)N1CCc2sccc2C1 | 15.1
c1nc(N2CCOCC2)ncc1-c1cncn1CCCN1CCCCC1 | -7.08
Cn1cc(-c2cccc(CNC(=O)N3CCC[C@@H]3CO)c2)cn1 | -5.89
CC(=O)N1CCN(Cc2ccco2)CC2(CC(=O)N(C)C2)C1 (stereo not given) | -3.81
COc1cc(CNC(=O)Nc2nnc(C(C)C)s2)ccc1O | -2.22
CNC(=O)CCS(=O)(=O)Cc1coc(-c2ccc(F)cc2)n1 | -3
CNC(=O)c1cn[nH]c1C1CCN(Cc2cccc(C)c2OC)C1 (stereo not given) | -23.6
CCCn1nccc1NC(=O)CN1CCc2cnc(C(C)C)nc2C1 | -5.59

Structure (SMILES) | cytotoxicity at 10 µM [%]
CC(C)CC(=O)N1CC[C@@H]2[C@H](CC1)N(S(C)(=O)=O)CCS2(=O)=O | -11.4
Cc1cs/c(=N\C(=O)Cn2nc(N3CCC(C)CC3)ccc2=O)[nH]1 | 1.34
CN(C)Cc1nnc(C(=O)N(C)Cc2ccc(C(F)(F)F)cc2)o1 | -6.72
COc1ccc(CN2CCCC2c2cccc(F)c2)c(OC)c1OC (stereo not given) | 3.48
Cc1ccc(CNC(=O)N2CCN(C(C)c3cccnc3)CC2)cn1 (stereo not given) | -2.11
Cc1ccoc1C(=O)NC1CCN(Cc2cccc3c2OCCO3)CC1 | 1.18
CCNc1ncc(C(=O)N[C@@H](C)[C@H](O)c2ccccc2)cn1 | -4.71
COc1cccc(COc2nc(C(C)C)no2)c1 | -42.4
Cc1nnsc1CN1C[C@H]2CC[C@@H](C1)N(Cc1c(C)noc1C)C2=O | -4.56
Cc1ccc(N2CCCN(C(=O)CCC3CCCO3)CC2)nn1 (stereo not given) | -16.3
CCN(C(=O)CN1CCCC1c1c(C)nn(C)c1OC)C1CC1 (stereo not given) | -0.54
CN(Cc1cscn1)C1CCCN(c2cccnn2)C1 (stereo not given) | -3.69
CCN(C)c1ncnc2c1CCN(C(=O)[C@H]1CCCO1)CC2 | 3.38
O=S(=O)(N[C@H]1CC[C@H]1NC1Cc2ccccc2C1)c1cccnc1 | 1.24
CCCC(C)CN1CCC(n2cc(C3CCCC3)nn2)CC1 (stereo not given) | 14.2
COCCN1CCOCC12CCN(c1ccc(C#N)cc1)CC2 | -2.51
CCN(Cc1nc2c(cnn2C)c(=O)[nH]1)c1ccccc1 | -7.36
CC(C)c1noc(CNc2ccc(OC(F)F)cc2OC(F)F)n1 | 23.6
Cc1noc(-c2ccc(N3CCCC(C(=O)c4nccn4C)C3)nc2)n1 (stereo not given) | -6.58
CN(C)C(=O)CCS(=O)(=O)Cc1cc(Cl)c2c(c1)OCCO2 | 9.15
CCn1cc(CN2CCCn3nc(CNS(C)(=O)=O)cc3C2)c(C)n1 | 4.06
COC(=O)CCC(=O)N(C/C=C/c1ccccc1)CCO | 3.28

Structure (SMILES) | cytotoxicity at 10 µM [%]
CC(=O)c1cccc(NC(=O)Cn2nc(-c3cccs3)oc2=O)c1 | 4.78
COc1c(CNCc2ccc(CN(C)C)cc2)c(C)nn1C | 3.87
CC(C)COCC(NC(=O)c1ccccn1)c1ccco1 (stereo not given) | -7.52
CCN(CC1CCOC1)C(=O)Cn1nnn(-c2cccs2)c1=O (stereo not given) | -49.7
CN(C)C(=O)COCC1CN(S(C)(=O)=O)Cc2ncn(C)c21 (stereo not given) | 4.39
CC(C)N(C)C(=O)c1ccc(Cl)c(NC(=O)CCN2C(=O)CCC2=O)c1 | -2.63
CN(C)S(=O)(=O)c1ccc(CNc2ccc(Cl)cn2)cc1 | 7.25
Cc1cccc2cc(CNCCCN3CCOCC3)c(=O)[nH]c12 | 0.127
CCc1cnc(N2C[C@@H]3C[C@H](C(=O)NC4CCC4)[C@H](C2)O3)nc1 | 5.74
COc1ccc(-c2cc(C(=O)NCCC(C)C)n(C)n2)cc1 | 0
CNC(=O)NC(=O)Cn1cc(-c2ccccc2)cn1 | 3.37
CCOc1ccc(C(=O)N(Cc2cnn(C)c2)C(C)C)cc1 | 13.4
c1ccc(-c2nc(CN3CCn4c(nnc4C4CC4)C3)no2)cc1 | -3.47
Cn1ccnc1C(=O)N1CCCC1c1ccc(C(=O)N2CCOCC2)s1 (stereo not given) | -155
CC(CC#N)N(C)Cc1ccc(F)cc1C#N (stereo not given) | -6.69
CN(C)c1nccc(C2CCN(c3ncccn3)CC2)n1 | 0.59
Cc1ccc(CC(=O)N2CSCC2C(=O)N(C)Cc2ccco2)o1 (stereo not given) | -4.32
CC(C)NC(=O)[C@H]1C[C@@H]2[C@@H](C1)OCCN2Cc1nccs1 | 6.1
Cn1c(N2CCOCC2)nc2cc(C(=O)NCc3cccnc3)ccc21 | 0.678
Cc1nn(C)c(C)c1NC(=O)CNc1cc(C(F)(F)F)ccc1F | 13.4
CN(CC1CCCCO1)c1nc(-c2cccnc2)nc2c1CCNC2 (stereo not given) | 3.01
Cc1cc(NS(=O)(=O)CC2CCCCO2)ccc1F (stereo not given) | -11.7

Structure (SMILES) | cytotoxicity at 10 µM [%]
CN1CCOC(CNCc2ccc(OCc3ccccn3)cc2)C1 (stereo not given) | -13.4
COc1c[nH]c(C(=O)N2CCN(c3ccc(Cl)cc3)CC2)cc1=O | 4.42
Cc1cc(N(C)Cc2snnc2C)nc(-c2cccnc2)n1 | 2.43
O=C(Cc1cccc(O)c1)NCCNc1nccc(C(F)(F)F)n1 | 7.48
Cc1cccc(C(=O)N2CCN(C)CC2)c1NC(=O)c1ccncc1 | -10.8
Cc1cc(C(C)(O)CNC(=O)C2(C)CCCC2)c(C)o1 (stereo not given) | -4.88
Cn1ccnc1CN1CC[C@H]2CO[C@H](CNc3ncccn3)[C@H]2C1 | -5.81
CC(=O)N1CCC(C(=O)N(C)[C@@H]2CCC[C@@H](N3CCCC3)[C@@H]2O)CC1 | -0.156
CC(C)(C)C(=O)N1CCC2(COCc3cnc(N4CCOCC4)nc32)C1 (stereo not given) | -14.2
O=C(NCC1CCS(=O)(=O)C1)c1ccc(NC(=O)c2ccco2)cc1 (stereo not given) | 3.25
COC(=O)NC1(C(=O)Nc2ccc(-c3cc[nH]n3)cc2)CCCC1 | -11.2
CCC[C@H]1CN(C(=O)Cn2ccccc2=O)C[C@@H]1NS(C)(=O)=O | 11.1
Cc1ccoc1C(=O)N1CCO[C@H]2[C@H](OCC3CCOCC3)CC[C@@H]21 | -6.42
Cc1ncccc1OC1(C(=O)NCCc2ccccn2)CCNCC1 | 1.83
Cc1cc(CC(C)NC(=O)c2cccc(CC3CCNCC3)c2)[nH]n1 (stereo not given) | 11.1
CC(C)C(NCc1ccc(Cn2cncn2)cc1)c1ccccc1 (stereo not given) | 4.1
O=C(Nc1cc(-c2ccncc2)no1)C1CCCCC1 | -5.37
O=C(O)c1cc(C2CC2)nc2c(Cl)cnn12 | 8.63
Cc1ccc(CNC(=O)NCc2ccco2)s1 | 3.47
CNC(=O)c1cnc(C)nc1CCNC(=O)CCc1ccccc1 | -0.0555
Cc1cnc(N2CCC3(CC(=O)N(Cc4csc(C)n4)C3)C2)nc1 (stereo not given) | -0.211
COCCCC1(CO)CCCN(C(=O)c2cnc3c(c2)CCCC3)C1 (stereo not given) | -50.2

Structure (SMILES) | cytotoxicity at 10 µM [%]
CC(C)n1nc(CN(C)C)c2c1CN(CC1CC1)CC2 | -3.15
Fc1cnc(N2CCCC3(CCN(Cc4ccoc4)C3)C2)nc1 (stereo not given) | -80.6
O=C(Cn1c(=O)oc2ccccc21)NCC1(O)CCc2ccccc2C1 (stereo not given) | 5.37
COc1ccc2c(c1)CCN(CCC(=O)NC1CCCCC1)CC2 | -11.4
CCS(=O)(=O)N1C[C@H]2CC[C@@]3(N=C(C)N(CC(C)C)C3=O)[C@H]2C1 | -85
Cc1nsc(N2CCCN(c3nc(C4CC4)ns3)CC2)n1 | -11.5
CC(NC(=O)NCCCN(C)S(C)(=O)=O)c1ccc(F)cc1 (stereo not given) | -21.9
CCc1noc(C(C)N2CCN(C(=O)CN3CCOCC3)CC2)n1 (stereo not given) | -9.17
COc1ccc(OCCCN2CCOC(Cn3cccn3)C2)cc1 (stereo not given) | 5.34
NC(=O)CN1C(=O)CO[C@H]2CN(Cc3ccc(F)c(F)c3)C[C@H]21 | 2.44
CN(C)c1cc(CNC(=O)c2ccc(F)cc2F)ccn1 | -4.82
COCC1c2c(cnn2C)CCN1C(=O)c1ccc2c(c1)OCO2 (stereo not given) | 3.74
CCC1CN(CC(=O)NCCC#N)CCO1 (stereo not given) | 2.28
CS(=O)(=O)NC1CCCN(C(=O)NCc2ccoc2)C1 (stereo not given) | -14.9
COc1ncccc1CNCc1c(C(C)C)nn(C)c1N(C)C | -5.91
Cc1cc(NCc2csc(-c3ccco3)n2)ccc1C(N)=O | 20.3
Cc1nc(CN2CCCC(c3cc(C(F)(F)F)[nH]n3)C2)cs1 (stereo not given) | -4.95
CC(=O)Nc1ncc(S(=O)(=O)Nc2ccccc2F)s1 | 14.4
CCc1nc(CN(C)CC(N)=O)cs1 | -8.9
COCC1c2nnn(C)c2CCN1C(=O)CCc1cccc(OC)c1 (stereo not given) | -90.4
Cc1n[nH]c(C2CN(C(=O)c3csnn3)CCO2)n1 (stereo not given) | 2.74
Fc1ccc(CN2C[C@@H]3OCCN(CCN4CCCC4)[C@@H]3C2)cc1 | -3.58
